Test results from ChEMBL document CHEMBL3414472, “Synthesis, SAR, and series evolution of novel oxadiazole-containing 5-lipoxygenase activating protein inhibitors: discovery of 2-[4-(3-{(r)-1-[4-(2-amino-pyrimidin-5-yl)-phenyl]-1-cyclopropyl-ethyl}-[1,2,4]oxadiazol-5-yl)-pyrazol-1-yl]-N,N-dimethyl-acetamide (BI 665915)” (J Med Chem, 2015).
≈ marks a conversion by molar mass, not a printed value.

How the values were obtained:
[1] = Aqueous equilibrium solubility of the compound in crystalline form in citric acid/disodium phosphate buffer at pH 6.8 after 24 hrs of rotation by HPLC analysis; format: physicochemical
How it was run: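 Saturated solution of crystalline material in citric acid/disodium phosphate buffer pH 6.8 rotated 24 h; after centrifugation and filtration, dissolved concentration measured by HPLC.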

Mus musculus [2] = assay: In vivo inhibition of FLAP in po dosed C57BL/6 mouse assessed as reduction of LTB4 production in calcimycin-stimulated whole blood after 2 hrs by ELISA; format: functional, organism-based
[3] = Mean residence time in dog at 1 mg/kg, iv; format: ADME, organism-based, Canis lupus familiaris; design: dose 1 mg/kg, route intravenous; details: in vivo
How it was run: (§1)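 iv 1 mg/kg in 70 % PEG; po 10 mg/kg as suspension in 0.5 % methyl cellulose/0.015 % Tween. Blood sampled at 11 timepoints (0, 5, 15, 30 min, 1, 2, 4, 6, 8, 12, 24 h) per dose; mean of n = 3. Clearance expressed as percent of hepatic blood flow.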

Mus musculus [4] = assay: In vivo inhibition of FLAP in C57BL/6 mouse assessed as LTB4 production in calcimycin-stimulated whole blood at 3 mg/kg, po after 2 hrs by ELISA (reference value: 100 +/- 13.3%); format: functional; design: scale not given: the % may be the effect or the level left
[5] = Plasma concentration in C57BL/6 mouse at 1 mg/kg, po after 2 hrs; format: ADME, organism-based; design: dose 1 mg/kg, route oral
[6] = Oral bioavailability in rat at 10 mg/kg; format: ADME, organism-based; details: in vivo; how it was run: as §1
[7] = Fraction unbound in human plasma by equilibrium dialysis method; format: ADME, cell-free
How it was run: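 Unbound fraction in human plasma determined by equilibrium dialysis, in duplicate.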

Hepatocyte = assay: Unbound clearance in human hepatocytes at 1 uM measured over 6 hrs by LC/MS analysis relative to hepatic blood flow; format: ADME, cell-based, Liver
How it was run: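 Cryopreserved human hepatocytes (1 million cells/mL) with 1 µM compound at 37 °C for 6 h; compound remaining measured by LC/MS over a duplicate 6-timepoint (0 to 6 h) curve. Clearance derived from the ln(% remaining) vs time slope and corrected by the human plasma unbound fraction; expressed as percent of hepatic blood flow.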

[8] = Plasma concentration in C57BL/6 mouse at 100 mg/kg, po after 2 hrs; format: ADME, organism-based; design: dose 100 mg/kg, route oral
Canis familiaris = assay: Clearance in dog at 1 mg/kg, iv and 10 mg/kg, po relative to hepatic blood flow; format: ADME, organism-based, Canis lupus familiaris, Liver; details: in vivo; how it was run: as §1
[9] = target: T1, Prostaglandin G/H synthase 2 (Homo sapiens) (UniProt P35354); assay: Inhibition of cycloxygenase-2 (unknown origin) at 10 uM relative to control
T1 sequence (whole entry): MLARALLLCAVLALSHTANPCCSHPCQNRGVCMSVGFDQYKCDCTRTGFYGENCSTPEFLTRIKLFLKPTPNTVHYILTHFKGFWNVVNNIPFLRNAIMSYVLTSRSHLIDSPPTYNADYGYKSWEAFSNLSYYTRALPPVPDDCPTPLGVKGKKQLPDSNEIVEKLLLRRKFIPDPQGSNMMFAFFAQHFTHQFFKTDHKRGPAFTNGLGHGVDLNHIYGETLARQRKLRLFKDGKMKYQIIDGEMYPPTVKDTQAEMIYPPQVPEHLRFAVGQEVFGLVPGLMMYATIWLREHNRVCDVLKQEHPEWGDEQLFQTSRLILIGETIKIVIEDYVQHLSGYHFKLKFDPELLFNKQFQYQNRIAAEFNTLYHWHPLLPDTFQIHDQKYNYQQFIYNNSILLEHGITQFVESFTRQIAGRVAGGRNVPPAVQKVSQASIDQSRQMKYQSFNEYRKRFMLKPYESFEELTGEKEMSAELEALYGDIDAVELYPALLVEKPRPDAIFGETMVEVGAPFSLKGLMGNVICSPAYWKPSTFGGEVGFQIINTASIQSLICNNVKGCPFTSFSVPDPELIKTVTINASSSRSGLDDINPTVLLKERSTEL

Mus musculus [10] = assay: In vivo inhibition of FLAP in C57BL/6 mouse assessed as LTB4 production in calcimycin-stimulated whole blood at 100 mg/kg, po after 2 hrs by ELISA (reference value: 100 +/- 13.3%); format: functional; design: scale not given: the % may be the effect or the level left
[11] = target: T2, Cytosolic phospholipase A2 (Homo sapiens) (UniProt P47712); assay: Inhibition of phospholipase A2 (unknown origin) at 10 uM relative to control
T2 sequence (whole entry): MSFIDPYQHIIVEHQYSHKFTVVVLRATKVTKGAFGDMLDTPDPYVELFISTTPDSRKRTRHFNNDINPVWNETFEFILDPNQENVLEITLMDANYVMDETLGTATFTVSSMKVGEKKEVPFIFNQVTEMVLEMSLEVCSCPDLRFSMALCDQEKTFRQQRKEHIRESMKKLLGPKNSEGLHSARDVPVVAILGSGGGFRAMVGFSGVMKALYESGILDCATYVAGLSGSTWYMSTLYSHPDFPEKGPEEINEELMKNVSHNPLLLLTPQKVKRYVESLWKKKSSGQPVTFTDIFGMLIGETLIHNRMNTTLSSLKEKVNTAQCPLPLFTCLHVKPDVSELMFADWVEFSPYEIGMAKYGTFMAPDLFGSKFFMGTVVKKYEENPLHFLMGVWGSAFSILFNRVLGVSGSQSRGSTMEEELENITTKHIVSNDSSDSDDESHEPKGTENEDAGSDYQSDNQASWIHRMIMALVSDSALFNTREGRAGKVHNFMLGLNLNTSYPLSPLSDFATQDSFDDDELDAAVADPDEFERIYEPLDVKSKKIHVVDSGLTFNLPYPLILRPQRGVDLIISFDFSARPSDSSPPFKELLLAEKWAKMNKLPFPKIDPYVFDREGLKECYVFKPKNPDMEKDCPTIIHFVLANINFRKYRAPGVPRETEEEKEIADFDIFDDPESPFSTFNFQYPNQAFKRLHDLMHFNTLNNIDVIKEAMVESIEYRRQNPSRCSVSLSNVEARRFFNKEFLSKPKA

[12] = Efflux ratio of permeability across human Caco2 cells; format: ADME, cell-based; details: Caco-2
How it was run: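 Caco-2 cells were seeded at 1-2 x 10^5 cells/cm2 on 0.4 µm PET filter inserts and cultured 10 to 25 days. Compound in HTP-4 transport buffer was added to the apical or basolateral donor side for A-B or B-A transport. Donor and receiver samples were taken up to 2 h and measured by LC/MS/MS. Each value is from duplicate 6-timepoint curves (0 to 2 h).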

[13] = Mean residence time in rat at 1 mg/kg, iv; format: ADME, organism-based; design: dose 1 mg/kg, route intravenous; details: in vivo; how it was run: as §1
[14] = Permeability across apical to basolateral side in human Caco2 cells measured up to 2 hrs by LC/MS/MS analysis; format: ADME, cell-based; details: Caco-2, read-out: permeability
How it was run: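 Caco-2 cells seeded at 1-2 x 10^5 cells/cm2 on 0.4 µm PET filter inserts, cultured 10 to 25 days. Compound in HTP-4 buffer applied to apical donor side; donor sampled at start and end, receiver sampled over up to 2 h; quantified by LC/MS/MS. Duplicate 6-timepoint (0 to 2 h).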

solubility thermodynamic at 24 h [1]: 48 µg/mL (≈ 105 µM)
MRT [3]: 23 h
concentration at 2 h [5]: 1.7 µM
bioavailability [6]: 63%
fraction unbound [7]: 0.047
CL free (Hepatocyte): 8.7%
concentration at 2 h [8]: 152 µM
CL (Canis familiaris): 2.8%
inhibition [9]: < 50%
inhibition [11]: < 50%
efflux ratio [12]: 1.9
MRT [13]: 3.1 h
Papp A→B at 2 h [14]: 34 ×10⁻⁶ cm/s
SMILES: CN(C)C(=O)Cn1cc(-c2nc([C@@](C)(c3ccc(-c4cnc(N)nc4)cc3)C3CC3)no2)cn1 [BI 665915]
inhibition (Mus musculus [2]): Dose-dependent effect
Activity (Mus musculus [4]): 91%
Activity (Mus musculus [10]): 5.1%
